Results on five compounds are retold here after ChEMBL document CHEMBL1127550 (J Med Chem, 1994).

Molecules are shown by their SMILES. Some results are limits rather than exact numbers.

Data set [1] addresses T1, Cannabinoid receptor (Rattus norvegicus, UniProt Q9QZN9+P20272). As to the kind of experiment: Binding affinity for the cannabinoid receptor in the absence of phenylmethanesulfonyl fluoride (PMSF) was determined in rat fore brain membranes. In kind it is cell membranes, Membrane.
Data set [2] addresses T1, Cannabinoid receptor. As to the kind of experiment: Binding affinity for the cannabinoid receptor in the presence of phenylmethanesulfonyl fluoride (PMSF) was determined in rat fore brain membranes. The format is cell membranes, Membrane.
Data set [3] is filed under the species Mus musculus. Kind of data set: Tested for potency towards inhibition of the twitch response in mouse vas deferens. The format is functional. The gist of the method: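 Vasa deferentia from albino MF1 mice were mounted at 0.5 g initial tension in Mg2+-free Krebs at 37 °C, gassed 95% O2/5% CO2, and stimulated electrically (0.5 ms pulses). Increasing doses were added after washout; twitch amplitude at 14-15 min post-addition was compared with the pre-drug final minute. IC50 came from nonlinear-regression sigmoid log concentration-response curves, n = 6-8 tissues.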

Data set [4] concerns Mus musculus. As to the kind of experiment: Mean percentage time spend immobile on ring between 5 and 10 min at 6.25 (mg/kg) intravenous dose in 6 mice. The following applies: in vivo. The format is ADME, organism-based. In short, it runs like this: (§1)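 In male MF1 mice (23-29 g) dosed iv at time zero with a Tween 80/saline dispersion, each animal was placed at 5 min on a 5.5-cm horizontal ring on a 16-cm stalk. The percentage of the 5-min session spent immobile was scored. Ambient 20-22 °C, means ± SE, Dunnett's test versus vehicle.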

The test system of data set [5] is Mus musculus. Kind of data set: Mean number of squares entered(counts) over a 5 min period after placement in the center of a walled arena marked out in 16 squares of equal size at 6.25 (mg/kg) intravenous dose in 6 mice. The following applies: in vivo. The format is ADME, organism-based. In short, it runs like this:
(§2)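 Male MF1 mice (23-29 g) given drug iv at time zero (Tween 80/saline dispersion; vehicle control). Each mouse was placed immediately in the centre of a 30 × 30 cm walled arena divided into 16 equal squares. Squares entered from 0 to 5 min were counted. Ambient 20-22 °C, means ± SE, Dunnett's test against vehicle.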

For data set [6], the system named is Mus musculus. Kind of data set: Mean difference between rectal temperature measured at time zero and rectal temperature measured at 10 min at 10 (mg/kg) intravenous dose in 6 mice. In kind it is ADME, organism-based. The following applies: in vivo. In short, it runs like this: (§3)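 Male MF1 mice (23-29 g), drug dispersed with two parts Tween 80 by weight in 0.9% saline, injected iv at time zero; Tween 80 vehicle control. Rectal thermistor probe inserted 3 cm, read shortly before time zero and at 10 min; change = difference. Mice unrestrained in separate cages, ambient 20-22 °C. Means ± SE, Dunnett's test versus vehicle.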

Data set [7] concerns Mus musculus. Kind of data set: Mean number of squares entered(counts) over a 5 min period after placement in the center of a walled arena marked out in 16 squares of equal size at 10 (mg/kg) intravenous dose in 6 mice. In kind it is ADME, organism-based. The conditions noted are these: in vivo. The gist of the method:
as §2

Data set [8] relates to Mus musculus. Kind of data set: Mean percentage time spend immobile on ring between 5 and 10 min at 10 (mg/kg) intravenous dose in 6 mice. The conditions noted are these: in vivo. In kind it is ADME, organism-based. The gist of the method: as §1
The subject of data set [9] is Mus musculus. As to the kind of experiment: Mean difference between rectal temperature measured at time zero and rectal temperature measured at 10 min at 6.25 (mg/kg) intravenous dose in 6 mice. The format is ADME, organism-based. The conditions noted are these: in vivo. In short, it runs like this: as §3
For data set [10], the system named is Mus musculus. Kind of data set: Mean number of squares entered(counts) over a 5 min period after placement in the center of a walled arena marked out in 16 squares of equal size at 1.5625 (mg/kg) intravenous dose in 6 mice. In kind it is ADME, organism-based. The following applies: in vivo. The gist of the method:
as §2

The subject of data set [11] is Mus musculus. As to the kind of experiment: Mean percentage time spend immobile on ring between 5 and 10 min at 3.125 (mg/kg) intravenous dose in 6 mice. The format is ADME, organism-based. The conditions noted are these: in vivo. In short, it runs like this:
as §1

For data set [12], the system named is Mus musculus. As to the kind of experiment: Mean percentage time spend immobile on ring between 5 and 10 min at 1.5625 (mg/kg) intravenous dose in 6 mice. The format is ADME, organism-based. The conditions noted are these: in vivo. The gist of the method:
as §1

The subject of data set [13] is Mus musculus. As to the kind of experiment: Mean number of squares entered(counts) over a 5 min period after placement in the center of a walled arena marked out in 16 squares of equal size at 3.125 (mg/kg) intravenous dose in 6 mice. In kind it is ADME, organism-based. The following applies: in vivo. In short, it runs like this:
as §2

Data set [14] has as its system Mus musculus. Kind of data set: Mean difference between rectal temperature measured at time zero and rectal temperature measured at 10 min at 1.5625 (mg/kg) intravenous dose in 6 mice. The format is ADME, organism-based. The conditions noted are these: in vivo. The gist of the method: as §3
The subject of data set [15] is Mus musculus. Kind of data set: Mean difference between rectal temperature measured at time zero and rectal temperature measured at 10 min at 3.125 (mg/kg) intravenous dose in 6 mice. The format is ADME, organism-based. The conditions noted are these: in vivo. In short, it runs like this:
as §3

The term Ki denotes the equilibrium dissociation constant of an inhibitor or competing ligand from its target. One may read the IC50 as the point on the concentration scale where inhibition reaches its midpoint. The low end stands for inhibition by little substance, the high end for a need for much substance. Regarding `CCCCC/C=C\C/C=C\C/C=C\C/C=C\CCCC(=O)NC[C@H](C)O`, the figures for the Ki at Cannabinoid receptor [1] and on Cannabinoid receptor [2] were 158 nM and 26 nM, respectively. In the data set listed under Mus musculus [3], this compound yielded an IC50 of 47 nM.

For the compound `CCCCC/C=C\C/C=C\C/C=C\C/C=C\CCCC(=O)NC[C@@H](C)O`, the values for the Ki on Cannabinoid receptor [1] and at Cannabinoid receptor [2] were > 2950 nM and 119 nM, respectively. This compound also returned an IC50 in the data set listed under Mus musculus [3] of 100 nM.

In the case of `CCCCC/C=C\C/C=C\C/C=C\C/C=C\CCCC(=O)N[C@@H](C)CO`, the half-inhibitory concentration (IC50) in the data set filed under Mus musculus [3] stood at 230 nM.

With `CCCCC/C=C\C/C=C\C/C=C\C/C=C\CCCC(=O)NCCO` [ANANDAMIDE], the Ring immobility with Mus musculus [4] is given as 93.9%; with Mus musculus [8], 64.2%. Also, the Hypokinesia was 10.2 Counts with Mus musculus [5] and 14.7 Counts with Mus musculus [7]. For the same compound, the Body temperature in the data set on Mus musculus [6] is -1.43 °C; with Mus musculus [9] it was -3.18 °C. Further, in the data set listed under Mus musculus [3], the IC50 worked out at 52 nM.

For the compound `CCCCC/C=C\C/C=C\C/C=C\C/C=C\CCCC(=O)N[C@H](C)CO` [METHANANDAMIDE], the results for the Hypokinesia in the data set with Mus musculus [10] and in the data set on Mus musculus [13] were 76.8 Counts and 26.5 Counts, respectively. Besides, the results for the Ring immobility in the data set on Mus musculus [11] and in the data set with Mus musculus [12] were 87.4% and 40.2%, respectively. Further, the IC50 in the data set filed under Mus musculus [3] turned out to be 12 nM. Moreover, the Body temperature with Mus musculus [14] was 0.27 °C; in the data set with Mus musculus [15], 1.5 °C.
